Compound activity: PubChem BioAssay, several laboratories
Most compounds without a hit are left out; they make up all but 1.9% or so of the library.
T cell modulator – T cell immune modulators affecting CD8 T cell-vesicle binding; 2C CD8+ T cell-vesicle binding, flow cytometry; stronger effect = lower value; response (vesicle binding), % at 7 µM; 330,000 compounds, 0.068% hits; AID 2052;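 active = response, share of CD8 T cells binding vesicles, and their 90th percentile fluorescence all below set limits, cut at about 80% in these data, passing the limit was not always enough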;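 also: values below 100% mean blocked vesicle binding to the CD8+ T cells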
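material = purified 2C TCR transgenic mouse naive CD8+ T cells | controls = Unloaded micro-vesicles (low), QL9 vesicles with 0.7% DMSO (high) | detection = cytometric PE anti-B7-1 and Alexa647 anti-CD8 signals after 1% paraformaldehyde fixation | incubation = binding step 1.5 h, 37 °C, antibody labelling 20 min, ice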
IMP-1 inhibitor – blocks Pseudomonas aeruginosa IMP-1 metallo-beta-lactamase; inhibition, % at 5.6 µM; purified IMP-1, nitrocefin hydrolysis, epi-absorbance fluorescence; 290,000 compounds, 0.45% hits; AID 1556;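 active = inhibition above the mean plus 3 SD of all compounds in the same screening run, cut at about 4.5% in these data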;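 also: 0% = IMP-1 with DMSO and 100% = DMSO wells lacking enzyme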
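Test system: recombinant IMP-1 enzyme, purified / Medium: HEPES buffer pH 7.1 with ZnSO4 and Brij 35 / Doses: single dose, 5.6 µM / Times: 25 °C, 15 min preincubation, 25 min reaction / Detection: Epi-absorbance via hydrolysed-nitrocefin quenching of white-plate fluorescence, 480/530 nm, EDTA stop / Evaluation: percent inhibition from optical density relative to buffer-blank wells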
CTSL1 counter – counter-screen for PFM18AAP inhibitors: inhibitors of F. hepatica cathepsin L1; 300,000 compounds, 0.49% hits; inhibition, % at 5.96 µM; AID 1906; recombinant F. hepatica cathepsin L1, Z-Leu-Arg-MCA fluorescence;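 active = inhibition above the mean of all tested compounds plus 3 SD, set per screening campaign, cut at about 17% in these data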;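 also: 0% = plate median of test compound wells and 100% = 1 µM Z-Phe-Ala-diazomethylketone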
UBC9 SUMO inh – blocks human SUMOylation mediated by UBC9 | P63279 | HTRF SUMOylation assay, SAE1/SAE2 + UBC9, in vitro | inhibition, % at 35 µM | 290,000 compounds, 0.36% hits | AID 2006; in the data active = inhibition above about 50%, passing the limit was not always enough
p-CIP stab down – p/CIP protein destabilization; AID 1984; F442A p/CIP-EGFP cells, EGFP fluorescence, 16 h; decrease of EGFP signal, % at 10 µM; Q05BA5; 290,000 compounds, 0.01% hits;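 active = EGFP signal decrease of at least 30% at 10 µM or well 3 SD below plate mean, unless failing retest; inactive = the rest, including hits failing retest or dose response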
VIM-2 inh – blocks Pseudomonas aeruginosa VIM-2 metallo-beta-lactamase. purified VIM-2, nitrocefin hydrolysis, epi-absorbance fluorescence. inhibition, % at 5.6 µM. 290,000 compounds, 0.89% hits;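 active = inhibition above the mean of all tested compounds plus 3 SD, cutoff set per screening run, cut at about 7.5% in these data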;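 also: red hydrolysis product quenches plate fluorescence so inhibitors raise well fluorescence; 0% = enzyme with DMSO and 100% = DMSO without enzyme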
* marks the source's active call; other numbers are inactive results; i = inactive; . = not tested or not shown.

SMILES | T cell modulator | IMP-1 inhibitor | CTSL1 counter | UBC9 SUMO inh | p-CIP stab down | VIM-2 inh
O=C(CCC1CCCN(C(=O)c2ccsc2)C1)N1CCN(c2ccccn2)CC1 (stereo not given) | 551 | -1 | 5 | 11 | -4 | -3
O=C(Nc1ccc(Cl)cc1)Nc1nnc(-c2ccncc2)s1 | 322 | -4 | 0 | -6 | -7 | -3
COc1cc2c(C#N)c(N3CCCC3)nc(N)c2c(N)n1 | 324 | -3 | 0 | . | -6 | 1
COc1cccc(NS(=O)(=O)c2ccc3[nH]cc(C(=O)N(C)Cc4ccco4)c(=O)c3c2)c1 | 283 | -3 | 14 | -1 | -3 | -3
O=C(CCl)Nc1ccc(N2CCCCCC2)cc1 | 486 | -3 | 21* | -17 | 4 | -1
O=C1C(=O)N(CCCn2ccnc2)C(c2ccc(Br)cc2)/C1=C(\O)c1ccc2c(c1)OCCO2 (stereo not given) | 405 | -5 | 5 | -2 | -2 | -4
CCCCNS(=O)(=O)c1cc(-c2nn(C)c(=O)c3ccccc23)ccc1C | 250 | -2 | -2 | -1 | -4 | -1
CC(C)c1nnc(NC(=O)CCC(=O)NC2CCCc3ccccc32)s1 (stereo not given) | 327 | -4 | 0 | -6 | 2 | 0
Nc1ccc2nn(-c3ccccc3)nc2c1 | . | 0 | . | 66* | -22 | 4
COc1ccc2cc([C@H](C)C(=O)N(C)Cc3ccccc3N3CCCC3)ccc2c1 | 278 | 0 | 3 | -12 | -2 | 7.8*
Cn1c2ccccc2c2nnc(SCC(=O)NC3CC3)nc21 | 160 | 1 | -1 | 8 | -5 | 9.2*
Cc1cc(OCC(=O)OCC(=O)NC2CCCCC2C)ccc1Cl (stereo not given) | 184 | . | . | . | . | .
CCCCNS(=O)(=O)c1ccc(OCC(=O)OC)cc1 | 6.7* | -2 | 1 | 2 | -10 | -3
COC(=O)c1c(-c2cccnc2)csc1NC(=O)c1cc(C)on1 | . | -3 | 1 | 8 | -11 | 9.7*
COc1ccc(/C=C/c2nc(C#N)c(NCCN(C)C)o2)cc1OC | 230 | -3 | 0 | 17 | 7 | 10*
O=C1Nc2ccccc2N(O)N1c1ccc(S(=O)(=O)N2CCCCCC2)cc1 | 452 | -3 | 3 | 0 | -1 | -3
O=C(CNC(=O)c1ccccc1Br)N/N=C/c1ccc(O)cc1 | 422 | -4 | -2 | -2 | -4 | -3
c1ccc(COc2ccc(OCCN3CCCCC3)cc2)cc1 | 81* | -1 | 5 | -11 | -27 | -3
Cn1c2ccccc2c2nnc(SCC(N)=O)nc21 | 257 | -3 | 1 | -2 | -4 | 8.0*
Nc1cc2nn(-c3ccccc3)nc2cc1Cl | . | 2 | . | 78* | -5 | 7
O=C(Nc1ccccc1)Nc1nnc(-c2ccccc2)o1 | 336 | -2 | 6 | 19 | -1 | -1
NC(=S)N/N=C/c1c(O)c(Br)cc2oc3c(c12)CCCC3 | 122 | -3 | 22* | 18 | -7 | -6
Cn1c2ccccc2c(=O)c2ccc(C#Cc3ccccn3)cc21 | 661 | 1 | 2 | -12 | -5 | 10*
CSc1ccccc1NC(=O)COC(=O)Cn1cc(C(F)(F)F)ccc1=O | 391 | . | . | . | . | .
CCOCCCNCc1cc(Cl)cc(Cl)c1OCC | 142 | -2 | -2 | -5 | -2 | -4
CC(NC(=O)OC(C)(C)C)C(=O)Oc1ccc2ccc(=O)oc2c1 (stereo not given) | 152 | -2 | 2 | 52* | 6 | -2
Cc1cc2nc3c(=O)n(CCc4ccccc4)c(=O)[nH]c3nc2cc1N | 527 | 3 | 3 | 46 | -36 | 5
CCOP(=O)(OCC)C(C)(C)NC(=O)c1cc([N+](=O)[O-])cc([N+](=O)[O-])c1 | 174 | -1 | 3 | 8 | 3 | 1
